According to ChEMBL document CHEMBL4665760, “Rational Design and Synthesis of Methyl-β-d-galactomalonyl Phenyl Esters as Potent Galectin-8N Antagonists” (J Med Chem, 2020):
Each block holds one compound with its values, some of them ahead of it. Active and inactive are the calls of the source. The calls are words filed in the database; no cut-off is given here.

Key:
Galectin-8 = target: T1, Galectin-8 (Homo sapiens, UniProt O00214); experiment: Binding affinity to N-terminal domain of human galectin-8 (8-154 residues) by ITC assay
T1 sequence (O00214 whole entry): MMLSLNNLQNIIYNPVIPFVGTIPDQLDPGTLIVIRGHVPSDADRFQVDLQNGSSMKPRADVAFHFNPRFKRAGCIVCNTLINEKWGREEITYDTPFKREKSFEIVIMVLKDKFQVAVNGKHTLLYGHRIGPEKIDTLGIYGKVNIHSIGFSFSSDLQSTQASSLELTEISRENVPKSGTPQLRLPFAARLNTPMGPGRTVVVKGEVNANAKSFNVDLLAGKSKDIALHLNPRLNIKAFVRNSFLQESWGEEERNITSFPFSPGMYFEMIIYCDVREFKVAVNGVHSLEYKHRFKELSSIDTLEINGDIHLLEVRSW
In short: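 Untagged galectin-8N (residues 8-154) was expressed in bacteria (IPTG induction 4 h, room temperature) and purified on lactosyl-Sepharose at 4 °C. Protein and ligand were in 20 mM Tris pH 7.5, 100 mM NaCl, 4 mM BME, 5% DMSO and degassed. Ligand (0.5 or 1 mM) was titrated into 100 µM protein over 20-25 × 2.5 µl injections, 150 s apart, at 298 K. Blank-corrected data were fitted to an independent-site model for Kd.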

[1] = target: T2, Galectin-8 (Homo sapiens) (UniProt O00214); experiment: Antagonist activity at galectin-8 in human SUM159PT cells assessed as reduction in galectin-8-induced IL-1beta mRNA expression at 500 uM incubated for 24 hrs by real-time PCR analysis; assay type: cell-based
T2 sequence (whole entry): T1 sequence (O00214 whole entry)
In short: (§1)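 SUM159 triple-negative breast cancer cells grown in RPMI with 10% FBS and penicillin/streptomycin at 37 °C, 5% CO2. Cells seeded at 50000 cells/cm², then incubated 24 h with compound at 500 µM, with or without 50 nM galectin-8. Means ± SEM from experiments done in duplicates.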

[2] = target: T2, Galectin-8 (Homo sapiens); experiment: Antagonist activity at galectin-8 in human SUM159PT cells assessed as reduction in galectin-8-induced IL-6 mRNA expression at 500 uM incubated for 24 hrs by real-time PCR analysis; assay type: cell-based; in short: as §1
[3] = target: T2, Galectin-8 (Homo sapiens); experiment: Antagonist activity at galectin-8 in human SUM159PT cells assessed as reduction in galectin-8-induced IL-8 mRNA expression at 500 uM incubated for 24 hrs by real-time PCR analysis; assay type: cell-based; in short: as §1
[4] = target: T2, Galectin-8 (Homo sapiens); experiment: Antagonist activity at galectin-8 in human SUM159PT cells assessed as reduction in galectin-8-induced IL-6 mRNA expression at 1 uM incubated for 24 hrs by real-time PCR analysis; assay type: cell-based; conditions: filed as antagonist
In short: (§2)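 SUM159 triple-negative breast cancer cells in RPMI/10% FBS at 37 °C, 5% CO2, seeded at 50000 cells/cm². Galectin-8 (50 nM) stimulated, with or without compound. Dose-response run at 1, 10, 100 and 500 µM.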

[5] = target: T2, Galectin-8 (Homo sapiens); experiment: Antagonist activity at galectin-8 in human SUM159PT cells assessed as reduction in galectin-8-induced IL-8 mRNA expression at 1 uM incubated for 24 hrs by real-time PCR analysis; assay type: cell-based; conditions: filed as antagonist; in short: as §2
[6] = target: T2, Galectin-8 (Homo sapiens); experiment: Potency index, ratio of Kd for lactose to Kd for test compound for binding affinity to N-terminal domain of human galectin-8 (8-154 residues) by ITC assay; conditions: filed as antagonist

SMILES: CO[C@@H]1O[C@H](CO)[C@H](O)[C@H](OC(=O)CC(=O)Oc2ccc(Cl)cc2Cl)[C@H]1O
Kd (Galectin-8): 11.9 µM

SMILES: CO[C@@H]1O[C@H](CO)[C@H](O)[C@H](OC(=O)CC(=O)O)[C@H]1O
Kd (Galectin-8): 33.6 µM
Antagonist activity [1]: inactive
inhibition [2]: inactive
inhibition [3]: inactive

SMILES: CO[C@@H]1O[C@H](CO)[C@H](O)[C@H](OC(=O)CC(=O)Oc2ccccc2)[C@H]1O
Kd (Galectin-8): 12.8 µM

SMILES: COc1cc(OC)cc(OC(=O)CC(=O)O[C@H]2[C@@H](O)[C@@H](CO)O[C@@H](OC)[C@@H]2O)c1
Kd (Galectin-8): 11 µM

SMILES: COC(=O)CC(=O)O[C@H]1[C@@H](O)[C@@H](CO)O[C@@H](OC)[C@@H]1O
Kd (Galectin-8): 24.9 µM
Antagonist activity [1]: inactive
inhibition [2]: inactive
inhibition [3]: inactive

Stronger by Kd (Galectin-8), values ahead:

Kd (Galectin-8): 9.47 µM
SMILES: COc1ccc(OC(=O)CC(=O)O[C@H]2[C@@H](O)[C@@H](CO)O[C@@H](OC)[C@@H]2O)cc1

Kd (Galectin-8): 2.3 µM
SMILES: CC(=O)N[C@H]1[C@H]([C@H](O)[C@H](O)CO)O[C@@](O[C@H]2[C@@H](O)[C@@H](CO)O[C@@H](O[C@H]3[C@H](O)[C@@H](O)[C@H](O)O[C@@H]3CO)[C@@H]2O)(C(=O)O)C[C@@H]1O

inhibition [4]: Active
inhibition [5]: Active
Kd (Galectin-8): 5.72 µM
Antagonist activity ([1]; filed as antagonist): Active
inhibition ([2]; filed as antagonist): Active
inhibition ([3]; filed as antagonist): Active
Ratio [6]: 7
SMILES: CO[C@@H]1O[C@H](CO)[C@H](O)[C@H](OC(=O)CC(=O)Oc2ccc(F)cc2)[C@H]1O

inhibition [4]: Active
inhibition [5]: Active
Kd (Galectin-8): 9.17 µM
Antagonist activity ([1]; filed as antagonist): Active
inhibition ([2]; filed as antagonist): Active
inhibition ([3]; filed as antagonist): Active
SMILES: CO[C@@H]1O[C@H](CO)[C@H](O)[C@H](OC(=O)CC(=O)OCc2ccccc2)[C@H]1O
